Laboratory results published in the EternaBench riboswitch data.

Tested on: MS2 coat protein
Assay: apparent Kd, MS2 coat protein; higher = weaker binding; RNA-MaP array; FMN 200 µM where present
How it was run: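 Binding was read on Illumina sequencing-chip clusters where stalled E. coli RNA polymerase had transcribed each design. A titration of SNAP-549-labelled MS2 coat protein began at 0.7 or 1.5 nM and doubled to 3 µM, once without ligand and once with constant ligand, in 100 mM Tris-HCl pH 7.5, 80 mM KCl, 4 mM MgCl2, BSA, DTT, yeast tRNA and Tween-20. The apparent Kd is the median of filtered per-cluster binding-curve fits, based on green signal normalised to red-channel RNA signal and control-cluster median Fmax.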

[1] = designed as: ON switch for flavin mononucleotide, no ligand
[2] = ligand present: flavin mononucleotide, designed as: ON switch for flavin mononucleotide
[3] = designed as: OFF switch for flavin mononucleotide, no ligand
[4] = ligand present: flavin mononucleotide, designed as: OFF switch for flavin mononucleotide

Sequence: GGAGCACAUAUUAACAUGAGGAUCACCCAUGUCAAAAGACAUGAGGAUAUGGAUCCGAAAAGGAUCUAGAAGGCAUGGUGCUCC
- apparent Kd [1]: 0.69 µM
- apparent Kd [2]: 0.0221 µM

Sequence: GGAGCAGGGUCAGGAUAUGUAAGUAGACGGCAAAUAGAAGGGACAUGAGGAUCACCCAUGUAACAUUAAAAUGAAGCAAGGGAG
- apparent Kd [3]: 0.0591 µM
- apparent Kd [4]: 0.0711 µM

Sequence: GGAGCCGGCCUAGGAUAUUUCAUAACAAAACAUGAGGAUCACCCAUGUAGGCCAGAAGGCCUUGGGAAGAAGGAGGUCGGCUCC
- apparent Kd [1]: 0.0296 µM
- apparent Kd [2]: 0.0117 µM

Sequence: GGAGCUCCAGCGCAGGAUAUCGACCCAGGGACAUGAGGAUCACCCAUGUUCCAAAAAAAAUGGGUCGAGAAGGGCGUUGGAGAGCC
- apparent Kd [1]: 0.0126 µM
- apparent Kd [2]: 0.00962 µM

Sequence: GGAGCUCCUGACAUGAGGAUCACCCAUGUUCACUUAUUAAAUCAGGAUAUCCUCUCGAAACGAGAGGAGAAGGGAUAUGCUCCU
- apparent Kd [1]: 0.00758 µM
- apparent Kd [2]: 0.00704 µM

Sequence: GGAGGACAUGAGGAUCACCCAUGUGGAUGAUCGCUAGGAUAUGCGUGCAGGAAGAGUGGUGCAGAAGGAGUGGGAU
- apparent Kd [1]: 0.451 µM
- apparent Kd [2]: 0.288 µM

Sequence: GGAUACGACAGAGGAUAUACGUGCUAGAGAUACUAGCAAAAUUUCCUCACAUGAGGAUCACCCAUGUAGAAGGCUGUCCUAUCG
- apparent Kd [3]: 0.0162 µM
- apparent Kd [4]: 0.337 µM

Sequence: GGAUAGCACAGAGGAUAUACGUGCUAGAGAUACUAGCAAAAUUUCCUCACAUGAGGAUCACCCAUGUAGAAGGCUGUCCUAUCG
- apparent Kd [3]: 0.00444 µM
- apparent Kd [4]: 0.0055 µM

Sequence: GGAUAGGACAGAGGAUAUACGUGCUAGAGAUACUAGCAAAAGUUCCUCACAUGAGGAUCACCCAUGUAGAAGGCUGUCCUAUCG
- apparent Kd [3]: 0.0655 µM
- apparent Kd [4]: 0.214 µM

Sequence: GGAUAGGACAGAGGAUAUACGUGCUAGAGAUACUAGCAAAAUUUCCUCACAUGAGGAUCACCCAUGUAGAAGGAUGUCCUAUCG
- apparent Kd [3]: 0.0053 µM
- apparent Kd [4]: 0.00761 µM

Sequence: GGAUAGGACAGAGGAUAUACGUGCUAGAGAUACUAGCAAAAUUUCCUCACAUGAGGAUCACCCAUGUAGAAGGCUGUCCAAUCG
- apparent Kd [3]: 0.0138 µM
- apparent Kd [4]: 0.429 µM

Sequence: GGAUAGGACAGAGGAUAUACGUGCUAGAGAUACUAGCAAAAUUUCCUCACAUGAGGAUCACCCAUGUAGAAGGCUGUCCUAUGG
- apparent Kd [3]: 0.0166 µM
- apparent Kd [4]: 0.402 µM

Sequence: GGAUAGGACAGAGGAUAUACGUGCUAGAGAUACUAGCAAAAUUUCCUCACAUGAGGAUCACCCAUGUAGAAGGCUGUCGUAUCG
- apparent Kd [3]: 0.0153 µM
- apparent Kd [4]: 0.334 µM

Sequence: GGAUAGGACAGAGGAUAUACGUGCUAGAGAUACUAGCAAAAUUUCCUCACAUGAGGAUCACCCAUGUAGAAGGCUGUGCUAUCG
- apparent Kd [3]: 0.0164 µM
- apparent Kd [4]: 0.343 µM

Sequence: GGAUAGGACAGAGGAUAUACGUGCUAGAGAUACUAGCAAAAUUUCCUUACAUGAGGAUCACCCAUGUAGAAGGCUGUCCUAUCG
- apparent Kd [3]: 0.00579 µM
- apparent Kd [4]: 0.0127 µM

Sequence: GGAUAGGACAGAGGAUAUACGUGCUAGAGAUACUAGCGAAAUUUCCUCACAUGAGGAUCACCCAUGUAGAAGGCUGUCCUAUCG
- apparent Kd [3]: 0.0281 µM
- apparent Kd [4]: 0.892 µM

Sequence: GGAUAGGACAGAGGAUAUACGUGCUAGAGAUACUAUCAAAAUUUCCUCACAUGAGGAUCACCCAUGUAGAAGGCUGUCCUAUCG
- apparent Kd [3]: 0.27 µM
- apparent Kd [4]: 0.0521 µM

Sequence: GGAUAGGACAGAGGAUAUACGUGCUAGAGAUUCUAGCAAAAUUUCCUCACAUGAGGAUCACCCAUGUAGAAGGCUGUCCUAUCG
- apparent Kd [3]: 0.0156 µM
- apparent Kd [4]: 0.321 µM

Sequence: GGAUAGGACAGAGGAUAUACGUGCUAGCGAUACUAGCAAAAUUUCCUCACAUGAGGAUCACCCAUGUAGAAGGCUGUCCUAUCG
- apparent Kd [3]: 0.0157 µM
- apparent Kd [4]: 0.427 µM

Sequence: GGAUAGGACAGAGGAUAUACUUGCUAGAGAUACUAGCAAAAUUUCCUCACAUGAGGAUCACCCAUGUAGAAGGCUGUCCUAUCG
- apparent Kd [3]: 0.00695 µM
- apparent Kd [4]: 0.0545 µM

Sequence: GGAUAUAACGUAGGAUAUCUGAGAAAUAGAUGAAGAGAAGGACGACAUGAGGAUCACCCAUGUGAUCUAUCAAUAUUAUACAUG
- apparent Kd [3]: 0.452 µM
- apparent Kd [4]: 0.749 µM

Sequence: GGAUAUAUACAGGAGGAUAUGAGAACAAAGACAUGAGGAUCACCCAUGUACAAAAGGUGGAACAAUCAGAAGGUCUAAACAACAAA
- apparent Kd [1]: 0.0783 µM
- apparent Kd [2]: 0.069 µM

Sequence: GGAUAUGUCGUCUACAUGAGGAUCACCCAUGUCGAUAGACAUGAGGAUAUUGAUAAGAAUUGUAUCGAGAAGGUAUGUAGGUCC
- apparent Kd [1]: 0.0193 µM
- apparent Kd [2]: 0.0267 µM

Sequence: GGAUCCUGGGUCAGGAUAUGCUGACAGCUUUGUCAGCAGAAGGGACAUGAGGAUCACCCAUGUGCUCGGUUUUG
- apparent Kd [3]: 0.0101 µM
- apparent Kd [4]: 0.0181 µM

Sequence: GGAUCGAAUGUGAGGAUAUACCUAUGGAAACAUAGGUAGAAGGCACAUGAGGAUCACCCAUGUCCUAACGGUCC
- apparent Kd [3]: 0.419 µM
- apparent Kd [4]: 0.456 µM

Sequence: GGAUCGAGUGUGAGGAUAUACCACUGGAUACAGUGGUAGAAGGCACAUGAGGAUCACCCAUGUCCUUACGAUCC
- apparent Kd [3]: 0.0814 µM
- apparent Kd [4]: 0.436 µM

Sequence: GGAUGACAAAGUCAUCCAAUACGAACAUGAGGAUCACCCAUGUAGGAUAUGCUACUCAAAGAGUAGCAGAAGGACAUGUGCCUU
- apparent Kd [3]: 0.0338 µM
- apparent Kd [4]: 0.252 µM
